For assay [1], the species on record is Oryctolagus cuniculus. Description: In vitro inhibition of potassium-contracted rabbit aorta strips. Format: functional. In short, it runs like this:
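Rabbit thoracic aorta strips contracted with potassium chloride (100 mM) in the presence of calcium. IC50 is the drug concentration giving 50% relaxation, reported with 95% confidence intervals.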

The species entered for assay [2] is Oryctolagus cuniculus. Description: In vitro evaluation for the inhibition of potassium-contracted rabbit aorta strips by vasorelaxant assay. Format: functional. An outline of the steps: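 Rabbit thoracic aorta strips contracted with potassium chloride (100 mM) in the presence of calcium. IC50 taken as the drug concentration giving 50% relaxation of the contraction, reported with 95% confidence intervals.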

In turn, `CC1=C(C(=O)OC(C)C)C(c2ccccc2C(F)(F)F)N(C(=O)O[C@H]2CCN(Cc3ccccc3)C2)C(=O)N1` (some centres not stated) had an IC50 in the assay listed under Oryctolagus cuniculus [1] of 790 nM.

Turning to `CC1=C(C(=O)OC(C)C)C(c2ccccc2C(F)(F)F)N(C(=O)OC2CCCN(Cc3ccccc3)C2)C(=O)N1` (configuration not stated), the IC50 in the assay filed under Oryctolagus cuniculus [1] came out at 130 nM.

As to `CC1=C(C(=O)OC(C)C)C(c2cccc([N+](=O)[O-])c2)N(C(=O)OC2CCN(Cc3ccccc3)CC2)C(=O)N1` (configuration not stated), the IC50 in the assay listed under Oryctolagus cuniculus [1] was 12 nM.

In the assay filed under Oryctolagus cuniculus [1], `CCO/C(O)=C1\C(C)=NC(=S)N(C(=O)OCCN(C)Cc2ccccc2)C1c1ccccc1C(F)(F)F` (configuration not stated) showed an IC50 of 23 nM.

In turn, `CC1=C(C(=O)OC(C)C)C(c2ccccc2[N+](=O)[O-])N(C(=O)OC2CCN(Cc3ccccc3)CC2)C(=O)N1` (configuration not stated) displayed an IC50 in the assay filed under Oryctolagus cuniculus [1] of 8 nM.

With `CC1=NC(=S)N(C(=O)OC2CCN(Cc3ccccc3)CC2)C(c2ccccc2C(F)(F)F)/C1=C(\O)OC(C)C` (configuration not stated), the IC50 in the assay listed under Oryctolagus cuniculus [1] was 5 nM. Against the preceding molecule, the IC50 is about 1.6-fold lower.

`CCO/C(O)=C1\C(C)=NC(=S)N(C(=O)OC2CCN(Cc3ccccc3)CC2)C1c1ccccc1C(F)(F)F` (configuration not stated) came in with an IC50 in the assay listed under Oryctolagus cuniculus [1] of 9 nM.

In turn, `CC1=NC(=S)N(C(=O)OC2CCN(Cc3ccccc3)CC2)C(c2ccccc2Cl)/C1=C(\O)OC(C)C` (configuration not stated) showed an IC50 in the assay filed under Oryctolagus cuniculus [1] of 5 nM.

In the assay filed under Oryctolagus cuniculus [1], `CCOC(=O)N1C(=S)N=C(C)/C(=C(/O)OCC)C1c1ccccc1C(F)(F)F` (configuration not stated) had an IC50 of 41 nM. This IC50 lies about 8.2-fold higher than the previous one.

On to `CC1=C(C(=O)OC(C)C)C(c2cccc([N+](=O)[O-])c2)N(C(=O)O[C@H](C)CN(C)Cc2ccccc2)C(=O)N1` (some centres not stated), for which inhibition in the assay listed under Oryctolagus cuniculus [1] was half-maximal at 64 nM (IC50).

`CC1=C(C(=O)OC(C)C)C(c2cccc([N+](=O)[O-])c2)N(CCCN(C)Cc2ccccc2)C(S)=N1` (configuration not stated) registered an IC50 in the assay filed under Oryctolagus cuniculus [1] of 72 nM.

`CC1=C(C(=O)OC(C)C)C(c2ccccc2C(F)(F)F)N(CCC2CCN(Cc3ccccc3)CC2)C(S)=N1` (configuration not stated) displayed an IC50 in the assay filed under Oryctolagus cuniculus [1] of 120 nM.

In the assay listed under Oryctolagus cuniculus [2], `COC(=O)C1=C(C)NC(C)=C(C(=O)OC)C1c1ccccc1[N+](=O)[O-]` [NIFEDIPINE] had an IC50 of 2 nM. That is a single-digit nanomolar value.

Regarding `CCOC(=O)C1=C(COCCN)NC(C)=C(C(=O)OC)C1c1ccccc1Cl` (configuration not stated) [AMLODIPINE], the IC50 in the assay filed under Oryctolagus cuniculus [1] was determined as 3 nM.

The molecule `CCOC(=O)N1C(=S)N=C(C)/C(=C(/O)OCCN(C)Cc2ccccc2)C1c1ccccc1C(F)(F)F` (configuration not stated) had an IC50 in the assay listed under Oryctolagus cuniculus [1] of 22 nM.

Turning to `CC1=NC(=S)N(C(=O)OC2CCN(Cc3ccccc3)CC2)C(c2ccccc2[N+](=O)[O-])/C1=C(\O)OC(C)C` (configuration not stated), in the assay listed under Oryctolagus cuniculus [1], half-maximal inhibition (IC50) was put at 2 nM.

In turn, `CC1=NC(=S)N(C(=O)OC2CCN(Cc3ccccc3)CC2)C(c2cccc([N+](=O)[O-])c2)/C1=C(\O)OC(C)C` (configuration not stated) registered an IC50 in the assay filed under Oryctolagus cuniculus [1] of 4 nM. Against the preceding molecule, the IC50 is about 2-fold higher.

Molecule `CC1=NC(=S)N(C(=O)OC2CCN(Cc3ccc(F)cc3)CC2)C(c2ccccc2C(F)(F)F)/C1=C(\O)OC(C)C` (configuration not stated) showed an IC50 in the assay listed under Oryctolagus cuniculus [1] of 7 nM. This IC50 lies about 1.8-fold higher than the previous one.

`CCOC(=O)C1=C(C)N=C(S)NC1c1cccc([N+](=O)[O-])c1` (configuration not stated): the IC50 in the assay filed under Oryctolagus cuniculus [1] was above 1000 nM.

The molecule `CC1=NC(=S)N(C(=O)OC2CCN(Cc3ccc(F)cc3)CC2)[C@@H](c2ccccc2C(F)(F)F)/C1=C(\O)OC(C)C` had an IC50 in the assay listed under Oryctolagus cuniculus [1] above 1000 nM.

In the assay listed under Oryctolagus cuniculus [1], `CC1=C(C(=O)OCC(C)C)C(c2ccccc2C(F)(F)F)N(C(=O)OC2CCN(Cc3ccccc3)CC2)C(=O)N1` (configuration not stated) had an IC50 of 98 nM.

`CC1=C(C(=O)OC(C)C)C(c2ccccc2C(F)(F)F)N(C(=O)OC2CCN(Cc3ccccc3)CC2)C(=O)N1` (configuration not stated) showed an IC50 in the assay filed under Oryctolagus cuniculus [1] of 50 nM.

On to `CC1=C(C(=O)OC(C)C)C(c2ccccc2C(F)(F)F)N(C(=O)O[C@@H]2CCN(Cc3ccccc3)C2)C(=O)N1` (some centres not stated), for which the IC50 in the assay filed under Oryctolagus cuniculus [1] came to 360 nM.

In the assay filed under Oryctolagus cuniculus [1], `CCOC(=O)N1C(=S)N=C(C)/C(=C(/O)OCCN(C)Cc2ccccc2)C1c1cccc([N+](=O)[O-])c1` (configuration not stated) displayed an IC50 of 34 nM.

Molecule `CCO/C(O)=C1\C(C)=NC(=S)N(C(=O)O[C@H]2CCN(Cc3ccccc3)C2)C1c1ccccc1C(F)(F)F` (some centres not stated) gave an IC50 in the assay listed under Oryctolagus cuniculus [1] of 2 nM. Compared with the last molecule, the IC50 is about 17-fold lower.

In turn, `CC1=C(C(=O)OC(C)C)C(c2ccccc2C(F)(F)F)N(C(=O)OC2CCN(Cc3ccc(Cl)cc3)CC2)C(=O)N1` (configuration not stated) gave an IC50 in the assay filed under Oryctolagus cuniculus [1] of 55 nM. Compared with the last molecule, the IC50 is about 28-fold higher.

Regarding `CC1=C(C(=O)OC(C)C)C(c2cccc([N+](=O)[O-])c2)N(C(=O)O[C@@H](C)CN(C)Cc2ccccc2)C(=O)N1` (some centres not stated), 57 nM corresponded to half-maximal inhibition in the assay listed under Oryctolagus cuniculus [1] (IC50).

`CC1=NC(=S)N(C(=O)OC2CCN(Cc3ccc(F)cc3)CC2)[C@H](c2ccccc2C(F)(F)F)/C1=C(\O)OC(C)C` returned an IC50 in the assay filed under Oryctolagus cuniculus [1] of 15 nM. This IC50 lies about 3.8-fold lower than the previous one.

`CCO/C(O)=C1\C(C)=NC(=S)N(C(=O)OCCN(C)Cc2ccccc2)C1c1cccc([N+](=O)[O-])c1` (configuration not stated) had an IC50 in the assay filed under Oryctolagus cuniculus [1] of 29 nM.

`CCOC(=O)N1C(=S)N=C(C)/C(=C(/O)OCC)C1c1cccc([N+](=O)[O-])c1` (configuration not stated) registered an IC50 in the assay listed under Oryctolagus cuniculus [1] of 17 nM.

On to `CCCN1C(S)=NC(C)=C(C(=O)OC2CCN(Cc3ccccc3)CC2)C1c1ccccc1C(F)(F)F` (configuration not stated), for which, in the assay listed under Oryctolagus cuniculus [1], the IC50 is above 1000 nM.

Take `CCO/C(O)=C1\C(C)=NC(=S)N(C(=O)OC(C)C)C1c1ccccc1C(F)(F)F` (configuration not stated): the IC50 in the assay filed under Oryctolagus cuniculus [1] is 50 nM. That is a double-digit nanomolar value.

Values taken from ChEMBL document CHEMBL1125542, “Dihydropyrimidine calcium channel blockers. 4. Basic 3-substituted-4-aryl-1,4-dihydropyrimidine-5-carboxylic acid esters. Potent antihypertensive agents” (J Med Chem, 1992).
